Most compounds without a hit are left out; they make up all but 4.7% or so of the library.
ADAM17 inh: inhibitors of human ADAM17; inhibition, % at 6.95 µM; 0.83% of 370,000 active; recombinant ADAM17, EDANS/DABCYL FRET peptide cleavage; P78536;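 active = inhibition above the mean of compounds lying between control limits plus 3 SD, set per campaign, cut at about 8.5% in these data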
Target sequence (P78536 215-824 limits assumed): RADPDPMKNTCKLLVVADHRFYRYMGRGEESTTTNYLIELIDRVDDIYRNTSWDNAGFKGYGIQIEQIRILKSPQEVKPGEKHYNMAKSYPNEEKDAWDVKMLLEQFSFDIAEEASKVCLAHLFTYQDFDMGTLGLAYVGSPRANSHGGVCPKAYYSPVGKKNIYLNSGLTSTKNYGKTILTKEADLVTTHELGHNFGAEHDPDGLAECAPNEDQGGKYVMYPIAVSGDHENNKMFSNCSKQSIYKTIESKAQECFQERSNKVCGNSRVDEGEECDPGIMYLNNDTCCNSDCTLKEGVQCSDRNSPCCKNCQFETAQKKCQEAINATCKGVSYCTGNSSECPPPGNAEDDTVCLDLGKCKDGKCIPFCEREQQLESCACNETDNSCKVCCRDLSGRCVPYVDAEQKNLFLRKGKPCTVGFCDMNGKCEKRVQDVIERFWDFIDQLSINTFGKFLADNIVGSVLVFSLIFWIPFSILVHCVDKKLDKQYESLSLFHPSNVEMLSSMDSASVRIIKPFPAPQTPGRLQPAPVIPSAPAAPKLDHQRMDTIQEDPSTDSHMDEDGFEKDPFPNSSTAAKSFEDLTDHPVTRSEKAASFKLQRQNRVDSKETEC
ADAM10 inh: inhibitors of human ADAM10. O14672. 0.62% of 370,000 active. inhibition, % at 7 µM. AID 720582. recombinant ADAM10, EDANS/DABCYL FRET peptide cleavage, 3 h;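 active = inhibition above a per-campaign cutoff equal to the mean of compounds falling between control-based bounds plus 3 SD, cut at about 20% in these data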
NR3A LBD binder: NR3A (human) ligand-binding domain modulation. NR3A LBD differential scanning fluorimetry, Tm shift; 0% = protein alone, 100% = glycine-bound protein. Tm shift relative to glycine control, % at 25 µM. 2.5% of 340,000 active. AID 1259313;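 active = melting temperature shift of at least 10% of the positive control shift, at one fixed dose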
MT1-MMP act inh: MT1-MMP (human) activation inhibition | P50281 | HT1080 RFP-PRO-GFP cells, GFP/RFP ratio fluorescence, overnight; percent of plate control window, DMSO zero | GFP/RFP ratio change, % at 20 µM | 0.061% of 360,000 active | AID 651647;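 active = GFP/RFP ratio change of at least 30% with cell ATP level not reduced by more than half and red fluorescence within 50% of control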
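Compound: 20 µM single dose, 1% DMSO / System: HT1080 RFP-PRO-GFP cells / Controls: DMSO and RFP-L50D-GFP cell wells / Read-out basis: GFP/RFP fluorescence ratio / Schedule: overnight compound exposure at 37 °C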
SKN-1 block: C. elegans SKN-1 inhibition; inhibition, % at 21.8 µM; AID 624304; 0.49% of 360,000 active; C. elegans VP596 Pgst-4::GFP/RFP ratio, acrylamide-induced, 24 h;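 active = interference check ratio from 0.5 to 1.5 plus GFP to RFP signal ratio inhibition reaching or exceeding a fixed threshold, cut at about 30% in these data, passing the limit was not always enough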
MPTP inh: inhibitors of mitochondrial permeability transition pore; isolated mouse mitochondria, Ca2+ swelling absorbance, 30 min; inhibition, % at 10 µM; AID 602449; 1.4% of 360,000 active;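 active = inhibition of 50% or more, scaled per plate between neutral and stimulator controls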
ADAM10 confirm: confirmation of inhibitors of human ADAM10; shares compounds with ADAM10 inh; ADAM10 QFRET peptide cleavage, EDANS fluorescence; inhibition, % at 6.95 µM; 1% of 2,100 active; AID 743208;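 active = inhibition above about 20% chosen separately for each screening run, limit read from the data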
ADAM17 ctr: ADAM17 inhibition, counter-screen for ADAM10 exosite hits | shares compounds with ADAM10 inh | ADAM17 QFRET peptide cleavage, EDANS fluorescence | inhibition, % at 6.95 µM | 0.5% of 2,100 active | AID 743214;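 active = mean triplicate inhibition above the solvent-only control wells' mean plus 3 SD, cut at about 12% in these data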
ADAM10 counter: counter-screen for ADAM17 exosite inhibitors: inhibitors of human ADAM10. shares compounds with ADAM17 inh. recombinant ADAM10, EDANS/DABCYL FRET peptide cleavage, 3 h. inhibition, % at 6.95 µM. 47% of 2,900 active. AID 743256;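 active = mean inhibition over the triplicate runs exceeds the activity threshold set in the earlier primary screen, cut at about 20% in these data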
ADAM17 confirm: confirmation of inhibitors of human ADAM17; shares compounds with ADAM17 inh; recombinant ADAM17, EDANS/DABCYL QFRET peptide cleavage; inhibition, % at 6.95 µM; 65% of 2,900 active;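 active = mean inhibition across replicates above the hit cutoff set in the primary screen, cut at about 8.5% in these data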
A number is an active result; ! = not confirmed by another sample.

Screening O=C(Nc1ccccc1)c1ccc(F)cc1F returned ADAM17 inh inactive, ADAM10 inh inactive, NR3A LBD binder inactive, MT1-MMP act inh inactive, SKN-1 block inactive and MPTP inh inactive.
For COCCCNC(=O)Cn1cc2c(n1)CCC(C)C2 (configuration not stated) the results were ADAM17 inh inactive, ADAM10 inh 87, NR3A LBD binder inactive, MT1-MMP act inh inactive, SKN-1 block inactive, MPTP inh inactive, ADAM10 confirm inactive and ADAM17 ctr inactive.
For CCc1nc2sc(C)c(C)c2c(=O)n1CCO the results were ADAM17 inh inactive, ADAM10 inh inactive, NR3A LBD binder inactive, MT1-MMP act inh inactive, SKN-1 block inactive and MPTP inh inactive.
`CCc1ccc(C(=O)NCC2COc3ccccc3O2)o1` (configuration not stated) gave ADAM17 inh inactive, ADAM10 inh inactive, NR3A LBD binder inactive, MT1-MMP act inh inactive, SKN-1 block inactive and MPTP inh inactive.
For CCOC(=O)/C=C1\SCC(=O)N1CC(=O)c1ccc[nH]1 the results were ADAM17 inh inactive, ADAM10 inh inactive, NR3A LBD binder inactive, MT1-MMP act inh inactive, SKN-1 block inactive and MPTP inh inactive.
For Cc1ccc2nc(NC(=O)CN3C(=O)NC4(CCCC4)C3=O)sc2c1 the results were ADAM17 inh inactive, ADAM10 inh inactive, NR3A LBD binder inactive, MT1-MMP act inh inactive, SKN-1 block inactive and MPTP inh inactive.
`O=C(NCCCNC(=O)c1ccccn1)c1ccc(F)cc1` gave ADAM17 inh inactive, ADAM10 inh inactive, NR3A LBD binder inactive, MT1-MMP act inh inactive, SKN-1 block inactive and MPTP inh inactive.
CC(C)(C)NC(=O)CN(Cc1cccs1)C(=O)CCN1CCc2ccccc21 was read as ADAM17 inh inactive, ADAM10 inh inactive, NR3A LBD binder inactive, MT1-MMP act inh inactive, SKN-1 block inactive and MPTP inh inactive.
CC(C)(C)OC(=O)NCCCCCNC(=O)c1ncn(Cc2ccccc2)c1C(=O)NCCCCCNC(=O)OC(C)(C)C was read as ADAM17 inh 13, ADAM10 inh 20, NR3A LBD binder inactive, MT1-MMP act inh inactive, SKN-1 block inactive, MPTP inh inactive, ADAM10 confirm inactive, ADAM17 ctr inactive, ADAM10 counter 31 and ADAM17 confirm 16.
For Cc1ccc(C(=O)Nc2cccc([N+](=O)[O-])c2)cc1S(=O)(=O)Nc1ccc(NC(=O)c2ccccc2)cc1 the results were ADAM17 inh 15, ADAM10 inh 37, NR3A LBD binder 36, MT1-MMP act inh inactive, SKN-1 block inactive, MPTP inh inactive, ADAM10 confirm inactive, ADAM17 ctr inactive, ADAM10 counter 35 and ADAM17 confirm 23.
Screening Cc1ccc(C(=O)Nc2ccccc2C(=O)NCc2ccco2)cc1S(=O)(=O)N1CCCCC1 returned ADAM17 inh 9.6, ADAM10 inh 25.1, NR3A LBD binder inactive, MT1-MMP act inh inactive, SKN-1 block inactive, MPTP inh inactive, ADAM10 confirm inactive, ADAM17 ctr inactive, ADAM10 counter 34.6 and ADAM17 confirm 20.4.
For COc1ccc(Nc2nc(N)c([N+](=O)[O-])c(NC3CCCCC3)n2)cc1 the results were ADAM17 inh inactive, ADAM10 inh 30.8, NR3A LBD binder 10.9, MT1-MMP act inh inactive, SKN-1 block inactive, MPTP inh inactive, ADAM10 confirm inactive and ADAM17 ctr inactive.
`CC(=O)NC(Cc1ccc(F)c(F)c1)C(=O)NC1CCN(S(=O)(=O)c2ccc(C)cc2)CC1` (configuration not stated) gave ADAM17 inh inactive, ADAM10 inh inactive, NR3A LBD binder inactive, MT1-MMP act inh inactive, SKN-1 block inactive and MPTP inh inactive.
Screening CC(Oc1ccccc1Cl)C(=O)Nc1ccc(S(=O)(=O)Nc2nccs2)cc1 (configuration not stated) returned ADAM17 inh inactive, ADAM10 inh 51, NR3A LBD binder inactive, MT1-MMP act inh inactive, SKN-1 block inactive, MPTP inh inactive, ADAM10 confirm inactive and ADAM17 ctr inactive.
COc1ccc(N(C)S(=O)(=O)c2cccc(C(=O)Nc3cc(OC)ccc3OC)c2)cc1 was read as ADAM17 inh inactive, ADAM10 inh 21, NR3A LBD binder inactive, MT1-MMP act inh inactive, SKN-1 block inactive, MPTP inh inactive, ADAM10 confirm inactive and ADAM17 ctr inactive.
`O=C(NNC(=O)c1ccc(Cl)cc1Cl)c1ccc2ccccc2c1` gave ADAM17 inh inactive, ADAM10 inh inactive, NR3A LBD binder inactive, MT1-MMP act inh inactive, SKN-1 block inactive and MPTP inh inactive.
Cc1ccc(C)c(N(CC(=O)Nc2cc(Cl)ccc2Oc2ccccc2)S(C)(=O)=O)c1 was read as ADAM17 inh 10, ADAM10 inh 29, NR3A LBD binder inactive, MT1-MMP act inh inactive, SKN-1 block inactive, MPTP inh inactive, ADAM10 confirm inactive, ADAM17 ctr inactive, ADAM10 counter 24 and ADAM17 confirm 13.
Screening CCOc1ccc(NC(=O)CN(C)C(=O)CSCc2cccc(C)c2)cc1OCC returned ADAM17 inh inactive, ADAM10 inh 30, NR3A LBD binder inactive, MT1-MMP act inh inactive, SKN-1 block inactive, MPTP inh inactive, ADAM10 confirm inactive and ADAM17 ctr inactive.
Cc1ccc(S(=O)(=O)N(C)C[C@H]2Oc3cc(Br)ccc3S(=O)(=O)N([C@H](C)CO)C[C@H]2C)cc1 was read as ADAM17 inh 17, ADAM10 inh 31, MT1-MMP act inh inactive, SKN-1 block inactive, MPTP inh inactive, ADAM10 confirm inactive, ADAM17 ctr inactive, ADAM10 counter inactive and ADAM17 confirm inactive.
